Laboratory results as given in ChEMBL document CHEMBL1122350, “Ferric ion sequestering agents. 11. Synthesis and kinetics of iron removal from transferrin of catechoyl derivatives of desferrioxamine B” (J Med Chem, 1983).
Each block holds one compound with its values, some of them ahead of it.

Legend:
[1] = molecular target: Serotransferrin (Homo sapiens) (UniProt P02787); assay: Ability to remove iron from human iron transport protein transferrin, at a concentration of 20 mM, expressed as % iron removal in 30 minutes; type: functional
Chain of Serotransferrin (Homo sapiens) (P02787 whole entry): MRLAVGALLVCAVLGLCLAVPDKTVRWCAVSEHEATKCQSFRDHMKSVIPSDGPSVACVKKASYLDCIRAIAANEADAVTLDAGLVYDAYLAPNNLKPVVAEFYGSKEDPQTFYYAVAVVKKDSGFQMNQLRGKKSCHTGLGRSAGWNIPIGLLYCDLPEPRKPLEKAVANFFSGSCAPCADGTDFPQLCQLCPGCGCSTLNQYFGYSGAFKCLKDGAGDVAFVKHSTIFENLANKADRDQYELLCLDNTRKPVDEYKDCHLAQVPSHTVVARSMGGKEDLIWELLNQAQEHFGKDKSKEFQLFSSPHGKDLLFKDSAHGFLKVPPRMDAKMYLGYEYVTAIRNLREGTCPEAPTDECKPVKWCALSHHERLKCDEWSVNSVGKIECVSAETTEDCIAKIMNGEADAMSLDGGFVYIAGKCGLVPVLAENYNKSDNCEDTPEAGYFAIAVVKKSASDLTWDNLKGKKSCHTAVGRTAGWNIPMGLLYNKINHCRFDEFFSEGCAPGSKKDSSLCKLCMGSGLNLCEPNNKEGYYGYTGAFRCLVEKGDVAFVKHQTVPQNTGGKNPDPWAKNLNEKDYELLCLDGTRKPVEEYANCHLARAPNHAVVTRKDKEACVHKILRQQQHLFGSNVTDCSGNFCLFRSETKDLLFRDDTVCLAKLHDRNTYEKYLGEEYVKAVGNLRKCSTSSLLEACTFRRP

[2] = Relative effectiveness at a concentration of 20 mM, on removal of Fe from transferrin as compared to Desferal; type: functional
[3] = molecular target: Serotransferrin (Homo sapiens) (UniProt P02787); assay: Ability to remove iron from human iron transport protein transferrin, at a concentration of 1.2mM, expressed as % iron removal in 30 minutes; type: functional
Outline: (§1)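 Diferric transferrin was made from apotransferrin saturated with fresh Fe(NTA)2^3-, then gel-filtered in 0.1 M NaClO4/0.1 M Tris-HCl pH 7.4 (≥95% saturation by A280/A466 ≤24, A428/A466 = 0.85). The ligand was dissolved in 0.1 M Tris-HCl pH 7.4 with slight heating and mixed 1:1 with transferrin ([Fe2Tf] 2.9 × 10^-5 M) at 25.0 °C. Visible spectra were followed at 466 nm, and % iron removed was read at 30 min.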

[4] = Relative effectiveness at a concentration of 0.2mM, on removal of Fe from transferrin as compared to Desferal; type: functional
Outline: (§2)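 Iron removal was measured spectrophotometrically from diferric transferrin (2.9 × 10^-5 M) in 0.1 M Tris-HCl pH 7.4 at 25.0 °C. A rough second-order rate constant k2 was taken as the % iron removed after 30 min divided by the initial ferric transferrin and ligand concentrations. The value is expressed as the ratio to the Desferal k2.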

[5] = molecular target: Serotransferrin (Homo sapiens) (UniProt P02787); assay: Ability to remove iron from transferrin, at a concentration of 0.1 mM, expressed as % iron removal in 30 minutes; type: functional; conditions: 0.2 mM; in the assay text read “0.2 mM” for “0.1 mM”; outline: as §1
[6] = molecular target: Serotransferrin (Homo sapiens) (UniProt P02787); assay: Ability to remove iron from human iron transport protein transferrin, at a concentration of 0.1 mM, expressed as % iron removal in 30 minutes; type: functional; outline: as §1
[7] = Relative effectiveness at a concentration of 0.1 mM, on removal of Fe from transferrin as compared to Desferal; type: functional; outline: as §2
[8] = molecular target: Serotransferrin (Homo sapiens) (UniProt P02787); assay: Ability to remove iron from human iron transport protein transferrin, at a concentration of 0.2 mM, expressed as % iron removal in 30 minutes; type: functional; outline: as §1
[9] = molecular target: Serotransferrin (Homo sapiens) (UniProt P02787); assay: Ability to remove iron from transferrin, at a concentration of 0.2 mM, expressed as % iron removal in 30 minutes; type: functional; outline: as §1
[10] = molecular target: Serotransferrin (Homo sapiens) (UniProt P02787); conditions: 500 mM

Structure (SMILES): CC(=O)N(O)CCCCCNC(=O)CCC(=O)N(O)CCCCCNC(=O)CCC(=O)N(O)CCCCCNC(=O)c1ccc(C(=O)O)c(O)c1O
- Fe removed [3]: 18%
- Ratio [4]: 130
- Fe removed [5]: 3%

Structure (SMILES): O=C(O)CN(CCN(CC(=O)O)CC(=O)O)CC(=O)O
- Fe removed [9]: 0%
- Fe removed [10]: 37%

Now from value to compound, other results behind:

- Fe removed [1]: 5%
Structure (SMILES): CC(=O)N(O)CCCCCNC(=O)CCC(=O)N(O)CCCCCNC(=O)CCC(=O)N(O)CCCCCN
- Ratio [2]: 1

- Fe removed [6]: 2%
Structure (SMILES): CC(=O)N(O)CCCCCNC(=O)CCC(=O)N(O)CCCCCNC(=O)CCC(=O)N(O)CCCCCNC(=O)c1cccc(O)c1O
- Ratio [7]: 180

- Fe removed [8]: 6%
Structure (SMILES): O=C(N[C@H]1COC(=O)[C@@H](NC(=O)c2cccc(O)c2O)COC(=O)[C@@H](NC(=O)c2cccc(O)c2O)COC1=O)c1cccc(O)c1O
- Ratio [4]: 120
